Reference: ChEMBL document CHEMBL3112447, “Discovery of 1-methyl-1H-imidazole derivatives as potent Jak2 inhibitors” (J Med Chem, 2014)

Experiments:
[1] = Cytotoxicity against mouse BA/F3 cells expressing TEL-Jak2 after 72 hrs by MTS assay; type: functional; conditions: BaF3, 72 h
Procedure, shortened: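 BaF3 TEL-Jak2 cells. Growth inhibition measured by MTS tetrazolium colorimetric read-out and reported as GI50.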

[2] = target: Tyrosine-protein kinase JAK1 (Homo sapiens, UniProt P23458); experiment: Inhibition of Jak1 (unknown origin)
Sequence of Tyrosine-protein kinase JAK1 (P23458 whole entry): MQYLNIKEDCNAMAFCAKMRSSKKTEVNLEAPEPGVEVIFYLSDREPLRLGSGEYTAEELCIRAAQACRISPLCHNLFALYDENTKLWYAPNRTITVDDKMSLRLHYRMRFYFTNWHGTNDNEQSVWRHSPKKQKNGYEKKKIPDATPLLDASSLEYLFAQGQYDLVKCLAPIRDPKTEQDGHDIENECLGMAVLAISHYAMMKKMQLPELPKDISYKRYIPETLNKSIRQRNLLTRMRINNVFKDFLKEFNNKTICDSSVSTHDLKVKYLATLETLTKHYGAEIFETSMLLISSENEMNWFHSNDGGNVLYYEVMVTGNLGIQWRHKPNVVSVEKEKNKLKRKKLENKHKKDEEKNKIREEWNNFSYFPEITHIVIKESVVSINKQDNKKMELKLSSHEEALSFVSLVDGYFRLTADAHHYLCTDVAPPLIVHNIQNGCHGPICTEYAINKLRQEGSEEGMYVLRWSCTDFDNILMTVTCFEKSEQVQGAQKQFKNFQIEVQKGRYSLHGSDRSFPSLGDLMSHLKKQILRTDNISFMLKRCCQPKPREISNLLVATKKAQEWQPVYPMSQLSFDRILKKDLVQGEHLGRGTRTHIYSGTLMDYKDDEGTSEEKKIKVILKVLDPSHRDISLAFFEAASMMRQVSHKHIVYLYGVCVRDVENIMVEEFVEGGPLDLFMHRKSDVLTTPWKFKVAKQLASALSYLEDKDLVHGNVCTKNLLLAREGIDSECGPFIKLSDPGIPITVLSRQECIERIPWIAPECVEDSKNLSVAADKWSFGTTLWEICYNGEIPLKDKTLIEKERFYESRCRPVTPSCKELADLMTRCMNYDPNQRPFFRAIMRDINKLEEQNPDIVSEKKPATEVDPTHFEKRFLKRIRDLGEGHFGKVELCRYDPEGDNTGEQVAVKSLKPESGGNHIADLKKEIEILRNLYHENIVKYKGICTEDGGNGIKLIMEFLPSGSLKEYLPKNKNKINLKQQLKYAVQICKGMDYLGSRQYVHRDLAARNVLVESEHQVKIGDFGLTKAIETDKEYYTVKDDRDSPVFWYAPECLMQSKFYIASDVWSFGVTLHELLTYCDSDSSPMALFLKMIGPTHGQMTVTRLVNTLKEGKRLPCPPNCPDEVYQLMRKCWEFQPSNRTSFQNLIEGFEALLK

[3] = target: Tyrosine-protein kinase JAK2 (Homo sapiens, UniProt O60674); experiment: Inhibition of Jak2 (unknown origin)
Sequence of Tyrosine-protein kinase JAK2 (O60674 whole entry): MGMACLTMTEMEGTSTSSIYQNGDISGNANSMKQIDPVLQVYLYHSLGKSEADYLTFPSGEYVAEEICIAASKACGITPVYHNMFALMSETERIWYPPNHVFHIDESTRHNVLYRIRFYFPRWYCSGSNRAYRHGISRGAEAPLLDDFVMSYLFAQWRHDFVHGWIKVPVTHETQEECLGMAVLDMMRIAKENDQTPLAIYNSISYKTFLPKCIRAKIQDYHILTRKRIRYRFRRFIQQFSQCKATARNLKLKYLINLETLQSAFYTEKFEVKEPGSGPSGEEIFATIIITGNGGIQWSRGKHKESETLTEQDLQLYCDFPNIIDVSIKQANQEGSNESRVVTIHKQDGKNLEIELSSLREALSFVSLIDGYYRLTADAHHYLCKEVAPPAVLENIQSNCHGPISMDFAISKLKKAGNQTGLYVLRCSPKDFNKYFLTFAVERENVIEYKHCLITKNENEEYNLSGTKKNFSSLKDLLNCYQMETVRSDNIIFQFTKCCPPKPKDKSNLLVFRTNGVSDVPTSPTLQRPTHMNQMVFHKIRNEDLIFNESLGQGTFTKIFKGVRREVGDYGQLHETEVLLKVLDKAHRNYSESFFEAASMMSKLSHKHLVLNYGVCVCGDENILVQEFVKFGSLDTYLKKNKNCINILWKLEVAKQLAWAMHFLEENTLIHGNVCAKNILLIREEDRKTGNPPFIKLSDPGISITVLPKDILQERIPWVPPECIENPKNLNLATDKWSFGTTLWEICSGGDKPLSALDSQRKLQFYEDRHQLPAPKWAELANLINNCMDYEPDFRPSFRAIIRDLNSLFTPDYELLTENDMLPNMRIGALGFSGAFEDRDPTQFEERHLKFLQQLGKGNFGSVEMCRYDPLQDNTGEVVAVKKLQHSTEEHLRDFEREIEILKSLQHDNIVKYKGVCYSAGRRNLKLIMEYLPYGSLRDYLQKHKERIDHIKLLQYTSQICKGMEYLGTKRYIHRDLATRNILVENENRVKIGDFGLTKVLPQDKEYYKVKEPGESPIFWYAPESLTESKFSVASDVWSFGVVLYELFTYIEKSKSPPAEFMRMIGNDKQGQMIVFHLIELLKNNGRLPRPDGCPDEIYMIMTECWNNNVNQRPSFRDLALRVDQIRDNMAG

[4] = target: T1, Tyrosine-protein kinase JAK3 (Homo sapiens, UniProt P52333); experiment: Inhibition of Jak3 (unknown origin)
T1 sequence (P52333 whole entry): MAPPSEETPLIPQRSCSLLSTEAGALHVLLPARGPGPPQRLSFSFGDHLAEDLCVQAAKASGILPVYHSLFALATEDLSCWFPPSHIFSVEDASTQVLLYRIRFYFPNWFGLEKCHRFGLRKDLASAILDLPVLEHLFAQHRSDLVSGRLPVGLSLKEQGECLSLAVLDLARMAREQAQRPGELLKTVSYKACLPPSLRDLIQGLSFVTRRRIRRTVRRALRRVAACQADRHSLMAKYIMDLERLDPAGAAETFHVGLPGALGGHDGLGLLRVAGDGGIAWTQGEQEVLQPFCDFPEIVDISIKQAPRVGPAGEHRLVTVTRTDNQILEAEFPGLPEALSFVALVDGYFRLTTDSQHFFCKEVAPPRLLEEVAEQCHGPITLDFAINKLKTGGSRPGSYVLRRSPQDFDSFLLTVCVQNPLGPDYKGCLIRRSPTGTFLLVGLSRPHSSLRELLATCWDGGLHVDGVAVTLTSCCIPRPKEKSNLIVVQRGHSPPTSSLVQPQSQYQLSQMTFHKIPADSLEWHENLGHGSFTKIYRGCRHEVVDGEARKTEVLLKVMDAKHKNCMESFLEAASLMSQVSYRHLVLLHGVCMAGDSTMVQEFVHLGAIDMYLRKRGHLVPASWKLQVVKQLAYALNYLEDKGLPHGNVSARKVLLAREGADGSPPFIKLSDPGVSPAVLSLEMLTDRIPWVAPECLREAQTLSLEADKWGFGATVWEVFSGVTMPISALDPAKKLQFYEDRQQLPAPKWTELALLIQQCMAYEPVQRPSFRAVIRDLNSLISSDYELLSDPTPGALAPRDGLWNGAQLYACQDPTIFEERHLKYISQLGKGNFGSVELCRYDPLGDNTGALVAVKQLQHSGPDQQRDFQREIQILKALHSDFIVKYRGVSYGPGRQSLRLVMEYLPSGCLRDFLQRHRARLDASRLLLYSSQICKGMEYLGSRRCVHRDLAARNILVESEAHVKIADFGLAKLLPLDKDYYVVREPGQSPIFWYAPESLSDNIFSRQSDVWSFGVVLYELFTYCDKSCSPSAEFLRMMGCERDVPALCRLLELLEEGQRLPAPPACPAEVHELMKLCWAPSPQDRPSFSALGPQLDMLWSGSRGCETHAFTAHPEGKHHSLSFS

[5] = Half life in Wistar rat at 10 mg/kg, po and 3 mg/kg, iv; type: ADME, organism-based; conditions: in vivo
Procedure, shortened: (§1)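 Rat pharmacokinetics. Oral dose 10 mg/kg in 0.1% HPMC. IV dose 3 mg/kg in 40% DMA/40% PEG/20% saline. Clearance, half-life, Vdss and oral bioavailability derived from the plasma profiles.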

[6] = Clearance in Wistar rat at 10 mg/kg, po and 3 mg/kg, iv; type: ADME, organism-based; conditions: in vivo; procedure, shortened: as §1
[7] = Volume of distribution at steady state in Wistar rat at 10 mg/kg, po and 3 mg/kg, iv; type: ADME, organism-based; conditions: in vivo, read-out: Vdss; procedure, shortened: as §1
[8] = Volume of distribution at steady state in beagle dog at 2.5 mg/kg, iv; type: ADME, organism-based, Canis lupus familiaris; design: dose 2.5 mg/kg, route intravenous; conditions: in vivo, read-out: Vdss
Procedure, shortened: (§2)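 Male beagle dogs. Oral dose 10 mg/kg in 0.1% HPMC, pH 2. IV dose 2.5 mg/kg in 20% TEG/D5W. […] Clearance, Vdss, half-life and oral bioavailability (F%) derived from the plasma profiles.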

Canis familiaris [9] = experiment: Oral bioavailability in beagle dog at 10 mg/kg; type: ADME, organism-based, Canis lupus familiaris; conditions: in vivo; procedure, shortened: as §2
[10] = Half life in beagle dog at 10 mg/kg, po; type: ADME, organism-based, Canis lupus familiaris; design: dose 10 mg/kg, route oral; conditions: in vivo; procedure, shortened: as §2
[11] = Oral bioavailability in Wistar rat at 10 mg/kg; type: ADME, organism-based; conditions: in vivo; procedure, shortened: as §1
Canis familiaris [12] = experiment: AUC (0 to 12 hrs) in beagle dog at 10 mg/kg, po; type: ADME, organism-based, Canis lupus familiaris, Plasma; design: time < 12 hr, dose 10 mg/kg, route oral; conditions: in vivo; procedure, shortened: as §2
[13] = Half life in beagle dog at 2.5 mg/kg, iv; type: ADME, organism-based, Canis lupus familiaris; design: dose 2.5 mg/kg, route intravenous; conditions: in vivo; procedure, shortened: as §2

IC50 [2] [µM]	IC50 [3] [µM]	IC50 [4] [µM]	SMILES	GI50 [1] [µM]	other results
1.5	0.8	> 30	C[C@H](Nc1nc(Nc2cn(C)cn2)c2nccnc2n1)c1ncc(F)cn1	0.53	–
0.131	0.033	3.78	CC(Nc1nc(Nc2cn(C)cn2)c2cccnc2n1)c1ncc(F)cn1 (racemic)	0.04	half-life [5]: 0.92 h; clearance [6]: 100 mL/min/kg; Vd [7]: 2.5 L/kg
–	< 0.003	> 30	CC(Nc1nc(Nc2cn(C)cn2)c2ccc(Cl)nc2n1)c1ncc(F)cn1 (racemic)	0.028	–
–	< 0.003	5.88	CC(Nc1nc(Nc2cn(C)cn2)c2[nH]ccc2n1)c1ncc(F)cn1 (racemic)	0.099	–
–	–	3.93	Cc1csc2c(Nc3cn(C)cn3)nc(N[C@@H](C)c3ncc(F)cn3)nc12	0.037	half-life [5]: 0.64 h; clearance [6]: 44 mL/min/kg; Vd [7]: 1.2 L/kg
–	0.67	> 30	COc1ccc2nc(NC(C)c3ncc(F)cn3)nc(Nc3cn(C)cn3)c2c1 (racemic)	3	–
–	0.49	30	C[C@H](Nc1nc(Nc2cn(C)cn2)c2cc(F)cnc2n1)c1ncc(F)cn1	3.1	–
0.022	0.05	4.62	CC(Nc1nc(Nc2cn(C)cn2)c2cn[nH]c2n1)c1ncc(F)cn1 (racemic)	0.11	–
0.028	0.012	1.82	C[C@H](Nc1nc(Nc2cn(C)cn2)c2ccncc2n1)c1ncc(F)cn1	0.025	–
–	0.024	13.2	COc1ccc2c(Nc3cn(C)cn3)nc(NC(C)c3ncc(F)cn3)nc2c1 (racemic)	0.034	half-life [5]: 0.98 h; clearance [6]: 110 mL/min/kg; Vd [7]: 6 L/kg
0.029	0.027	2.46	C[C@H](Nc1nc(Nc2cn(C)cn2)c2ccn(C3CC3)c2n1)c1ncc(F)cn1	0.056	–
0.016	0.015	1.44	C[C@H](Nc1nc(Nc2cn(C)cn2)c2cnn(C)c2n1)c1ncc(F)cn1	0.026	half-life [5]: 1.3 h; clearance [6]: 25 mL/min/kg; Vd [7]: 1.8 L/kg; Vd [8]: 2.1 L/kg; F (Canis familiaris [9]): 139%; half-life [10]: 7.7 h; bioavailability [11]: 90%; AUC (Canis familiaris [12]): 49 µM·h; half-life [13]: 6.2 h
–	0.12	–	C[C@H](Nc1ncc(Cl)c(Nc2cn(C)cn2)n1)c1ncc(F)cn1	0.27	–
0.024	0.027	7.56	C[C@H](Nc1nc(Nc2cn(C)cn2)c2ccn(C)c2n1)c1ncc(F)cn1	0.034	–
–	0.003	14.8	C[C@H](Nc1nc(Nc2cn(C)cn2)c2ccccc2n1)c1ncc(F)cn1	0.034	–
